According to ChEMBL document CHEMBL4152368, “Novel 4-(2-pyrimidinylamino)benzamide derivatives as potent hedgehog signaling pathway inhibitors” (Bioorg Med Chem, 2018):

Assays:
[1] = Inhibition of Hedgehog signaling pathway in mouse NIH/3T3 cells assessed as reduction in Sonic hedgehog-induced Gli luciferase activity after 48 hrs by Dual-luciferase reporter gene assay; type: cell-based; conditions: NIH3T3, 48 h
How it was run: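 NIH3T3 cells stably carrying a Gli-luciferase reporter were grown in DMEM/10% FBS with 1 μg/mL puromycin. They were seeded at 2×10⁴ cells/well and cultured overnight at 37 °C, 5% CO₂. Compounds were added as 8-point serial dilutions (0.05–300 nM) in 0.5% FBS with 0.7 μg/mL Sonic Hh agonist, n = 4 wells, for 48 h. Controls were 0.1% DMSO with or without Shh. Read-out was the Firefly/Renilla luciferase ratio.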

[2] = Half life in Sprague-Dawley rat at 1 mg/kg, iv by LC/MS/MS analysis; type: ADME, organism-based; conditions: in vivo
How it was run: (§1)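 Male SD rats (3; 180–240 g) received a single 1 mg/kg iv dose at a dosing volume of 5 mL/kg. Blood was sampled at 2, 5, 15 and 30 min and at 1, 2, 4, 6, 8, 10 and 24 h, then centrifuged for 5 min at 4 °C. Plasma underwent protein precipitation and LC/MS/MS in SRM mode with an internal standard. Parameters were derived by noncompartmental analysis.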

[3] = Cmax in Sprague-Dawley rat at 1 mg/kg, iv by LC/MS/MS analysis; type: ADME, organism-based; set-up: dose 1 mg/kg, route intravenous; conditions: in vivo; how it was run: as §1
[4] = AUC in Sprague-Dawley rat at 1 mg/kg, iv by LC/MS/MS analysis; type: ADME, organism-based; conditions: in vivo; how it was run: as §1
[5] = Clearance in Sprague-Dawley rat at 1 mg/kg, iv by LC/MS/MS analysis; type: ADME, organism-based; conditions: in vivo; how it was run: as §1
[6] = Apparent volume of distribution in Sprague-Dawley rat at 1 mg/kg, iv by LC/MS/MS analysis; type: ADME, organism-based; conditions: in vivo, read-out: Vz; how it was run: as §1

| SMILES | IC50 [1] | half-life [2] | Cmax [3] | AUC [4] | clearance [5] | Vd [6] |
| --- | --- | --- | --- | --- | --- | --- |
| CCc1cnc(Nc2ccc(C(=O)Nc3cc(CN4CCN(C)CC4)ccc3C)cc2)nc1-c1ccc(OC(F)(F)F)cc1 | 2.21 nM | – | – | – | – | – |
| Cc1ccc(OCCN(C)C)cc1NC(=O)c1ccc(Nc2ncc(C)c(-c3ccc(OC(F)(F)F)cc3)n2)cc1 | 1.07 nM | – | – | – | – | – |
| Cc1ccc(CN2CCOCC2)cc1NC(=O)c1ccc(Nc2nccc(-c3cccnc3)n2)cc1 | 29 nM | 15 min | 2520 ng/mL | 521 ng·h/mL | 33.6 mL/min/kg | 0.7 L/kg |
| CCN(CC)CCCNC(=O)c1ccc(C)c(NC(=O)c2ccc(Nc3ncc(C)c(-c4ccc(OC(F)(F)F)cc4)n3)cc2)c1 | 0.62 nM | – | – | – | – | – |
| Cc1ccc(CN2CCCCC2)cc1NC(=O)c1ccc(Nc2ncc(C)c(-c3ccccc3)n2)cc1 | 1.94 nM | – | – | – | – | – |
| Cc1ccc(CN2CCCC2)cc1NC(=O)c1ccc(Nc2ncc(C)c(-n3ccnc3)n2)cc1 | 21.1 nM | – | – | – | – | – |
| Cc1ccc(OCCCN2CCOCC2)cc1NC(=O)c1ccc(Nc2ncc(C)c(-c3ccc(OC(F)(F)F)cc3)n2)cc1 | 2.14 nM | – | – | – | – | – |
| Cc1ccc(CN2CCN(C)CC2)cc1NC(=O)c1ccc(Nc2ncc(C)c(-c3ccccn3)n2)cc1 | 7.37 nM | – | – | – | – | – |
| Cc1ccc(OCCN2CCOCC2)cc1NC(=O)c1ccc(Nc2ncc(C)c(-c3ccc(OC(F)(F)F)cc3)n2)cc1 | 2.45 nM | – | – | – | – | – |
| Cc1ccc(CN2CCN(C)CC2)cc1NC(=O)c1ccc(Nc2ncc(C3CC3)c(-c3ccc(OC(F)(F)F)cc3)n2)cc1 | 1.54 nM | – | – | – | – | – |
| Cc1ccc(OCCN2CCOCC2)cc1NC(=O)c1ccc(Nc2ncc(C)c(-c3ccccc3)n2)cc1 | 4.28 nM | 86.4 min | 863 ng/mL | 787 ng·h/mL | 21.5 mL/min/kg | 2.75 L/kg |
| Cc1ccc(CN2CCOCC2)cc1NC(=O)c1ccc(Nc2ncc(C)c(-c3ccccn3)n2)cc1 | 1.89 nM | 50.4 min | 1540 ng/mL | 1370 ng·h/mL | 12.3 mL/min/kg | 0.888 L/kg |
